Several values for one entry are separate records, joined by “and”; a condition that tells them apart may be missing. Equal entries are not always repeated. One block for each compound: values may come before it.
Assays:
[1] = biological target: T1, Progesterone receptor (Homo sapiens) (UniProt P06401); test: Nonspecific binding affinity against progesterone receptor was estimated relative to compound R5020
T1 sequence (whole entry): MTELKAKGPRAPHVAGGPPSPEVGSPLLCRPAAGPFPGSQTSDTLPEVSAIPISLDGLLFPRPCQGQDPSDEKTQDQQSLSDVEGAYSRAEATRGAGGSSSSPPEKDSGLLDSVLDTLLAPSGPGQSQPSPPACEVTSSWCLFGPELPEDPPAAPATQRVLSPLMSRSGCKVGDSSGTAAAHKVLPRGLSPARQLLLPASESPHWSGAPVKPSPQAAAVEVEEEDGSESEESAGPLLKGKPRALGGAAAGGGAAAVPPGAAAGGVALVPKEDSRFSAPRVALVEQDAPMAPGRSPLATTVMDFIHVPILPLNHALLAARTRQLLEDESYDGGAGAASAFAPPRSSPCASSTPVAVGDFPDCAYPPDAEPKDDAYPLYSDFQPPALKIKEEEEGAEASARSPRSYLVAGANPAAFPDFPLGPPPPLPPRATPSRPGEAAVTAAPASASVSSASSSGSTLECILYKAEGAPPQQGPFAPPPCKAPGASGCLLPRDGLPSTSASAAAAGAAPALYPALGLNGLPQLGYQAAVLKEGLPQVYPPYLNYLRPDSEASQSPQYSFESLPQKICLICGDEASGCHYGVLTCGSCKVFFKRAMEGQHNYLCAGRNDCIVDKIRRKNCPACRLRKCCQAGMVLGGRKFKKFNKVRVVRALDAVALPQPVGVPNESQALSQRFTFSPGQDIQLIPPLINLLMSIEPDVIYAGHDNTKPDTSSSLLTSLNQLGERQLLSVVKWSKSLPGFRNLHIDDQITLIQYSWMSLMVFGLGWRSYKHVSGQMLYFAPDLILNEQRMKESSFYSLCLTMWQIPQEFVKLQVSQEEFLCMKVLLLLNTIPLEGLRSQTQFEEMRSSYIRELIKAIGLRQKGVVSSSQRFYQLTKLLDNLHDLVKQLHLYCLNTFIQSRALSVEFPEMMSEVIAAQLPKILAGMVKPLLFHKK

[2] = Partition coefficient (logP); format: physicochemical; settings: octanol/water
Method in brief: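 log P(o/w) (octanol/water) estimated by a reversed-phase HPLC method.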

[3] = species on record: Rattus norvegicus; test: Tissue biodistribution into estrogen-primed immature female rat blood at 1 hr blocked time interval; format: ADME, organism-based; settings: in vivo
Method in brief: (§1)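 Immature female Sprague-Dawley rats (25 days old, ≈50 g, five per time point) primed with estradiol, 5 μg sc daily for 2 days in 50% ethanol/sunflower seed oil, used 24 h after the last injection. The 18F-labeled ligand was given iv by tail vein in 10% ethanol/saline. Decapitated at 1 or 3 h; blood and organs weighed and gamma-counted. Reported as %ID/g ± SD, n = 5.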

[4] = species on record: Rattus norvegicus; test: Tissue biodistribution into estrogen-primed immature female rat muscle at 3 hr time interval; format: ADME, organism-based; settings: in vivo; method in brief: as §1
[5] = species on record: Rattus norvegicus; test: Tissue biodistribution into estrogen-primed immature female rat uterus/blood at 3 hr time interval; format: ADME, organism-based; settings: in vivo; method in brief: as §1
[6] = species on record: Rattus norvegicus; test: Tissue biodistribution into estrogen-primed immature female rat blood at 3 hr time interval; format: ADME, organism-based; settings: in vivo; method in brief: as §1
[7] = species on record: Rattus norvegicus; test: Tissue biodistribution into estrogen-primed immature female rat muscle at 1 hr time interval; format: ADME, organism-based; settings: in vivo; method in brief: as §1
[8] = species on record: Rattus norvegicus; test: Tissue biodistribution into estrogen-primed immature female rat brain at 1 hr low time interval; format: ADME, organism-based; settings: in vivo; method in brief: as §1
[9] = species on record: Rattus norvegicus; test: Tissue biodistribution into estrogen-primed immature female rat brain at 1 hr blocked time interval; format: ADME, organism-based; settings: in vivo; method in brief: as §1
[10] = species on record: Rattus norvegicus; test: Tissue biodistribution into estrogen-primed immature female rat fat at 1 hr low time interval; format: ADME, organism-based, Adipose tissue; settings: in vivo; method in brief: as §1
[11] = species on record: Rattus norvegicus; test: Tissue biodistribution into estrogen-primed immature female rat bone at 3 hr time interval; format: ADME, organism-based, Bone element; settings: in vivo; method in brief: as §1
[12] = species on record: Rattus norvegicus; test: Tissue biodistribution into estrogen-primed immature female rat liver at 1 hr time interval; format: ADME, organism-based; settings: in vivo; method in brief: as §1
[13] = species on record: Rattus norvegicus; test: Tissue biodistribution into estrogen-primed immature female rat bone at 1 hr low time interval; format: ADME, organism-based, Bone element; settings: in vivo; method in brief: as §1
[14] = species on record: Rattus norvegicus; test: Tissue biodistribution into estrogen-primed immature female rat uterus at 1 hr time interval; format: ADME, organism-based; settings: in vivo; method in brief: as §1
[15] = species on record: Rattus norvegicus; test: Tissue biodistribution into estrogen-primed immature female rat lung at 1 hr blocked time interval; format: ADME, organism-based; settings: in vivo; method in brief: as §1
[16] = species on record: Rattus norvegicus; test: Tissue biodistribution into estrogen-primed immature female rat kidney at 3 hr time interval; format: ADME, organism-based; settings: in vivo; method in brief: as §1
[17] = species on record: Rattus norvegicus; test: Tissue biodistribution into estrogen-primed immature female rat ovaries at 3 hr time interval; format: ADME, organism-based, Female gonad; settings: in vivo; method in brief: as §1
[18] = species on record: Rattus norvegicus; test: Tissue biodistribution into estrogen-primed immature female rat ovaries at 1 hr low time interval; format: ADME, organism-based, Female gonad; settings: in vivo; method in brief: as §1
[19] = species on record: Rattus norvegicus; test: Tissue biodistribution into estrogen-primed immature female rat ovaries at 1 hr blocked time interval; format: ADME, organism-based; settings: in vivo; method in brief: as §1
[20] = species on record: Rattus norvegicus; test: Tissue biodistribution into estrogen-primed immature female rat liver at 3 hr time interval; format: ADME, organism-based; settings: in vivo; method in brief: as §1
[21] = species on record: Rattus norvegicus; test: Tissue biodistribution into estrogen-primed immature female rat uterus/muscle at 1 hr blocked time interval; format: ADME, organism-based; settings: in vivo; method in brief: as §1
[22] = species on record: Rattus norvegicus; test: Tissue biodistribution into estrogen-primed immature female rat liver at 1 hr low time interval; format: ADME, organism-based; settings: in vivo; method in brief: as §1
[23] = species on record: Rattus norvegicus; test: Tissue biodistribution into estrogen-primed immature female rat blood at 1 hr time interval; format: ADME, organism-based; settings: in vivo; method in brief: as §1
[24] = species on record: Rattus norvegicus; test: Tissue biodistribution into estrogen-primed immature female rat muscle at 1 hr low time interval; format: ADME, organism-based; settings: in vivo; method in brief: as §1
[25] = species on record: Rattus norvegicus; test: Tissue biodistribution into estrogen-primed immature female rat bone at 1 hr time interval; format: ADME, organism-based, Bone element; settings: in vivo; method in brief: as §1
[26] = species on record: Rattus norvegicus; test: Tissue biodistribution into estrogen-primed immature female rat brain at 1 hr time interval; format: ADME, organism-based; settings: in vivo; method in brief: as §1
[27] = species on record: Rattus norvegicus; test: Tissue biodistribution into estrogen-primed immature female rat uterus at 1 hr low time interval; format: ADME, organism-based; settings: in vivo; method in brief: as §1
[28] = species on record: Rattus norvegicus; test: Tissue biodistribution into estrogen-primed immature female rat uterus/muscle at 1 hr low time interval; format: ADME, organism-based; settings: in vivo; method in brief: as §1
[29] = species on record: Rattus norvegicus; test: Tissue biodistribution into estrogen-primed immature female rat uterus at 1 hr blocked time interval; format: ADME, organism-based; settings: in vivo; method in brief: as §1
[30] = species on record: Rattus norvegicus; test: Tissue biodistribution into estrogen-primed immature female rat uterus/blood at 1 hr time interval; format: ADME, organism-based; settings: in vivo; method in brief: as §1
[31] = species on record: Rattus norvegicus; test: Tissue biodistribution into estrogen-primed immature female rat uterus/muscle at 3 hr time interval; format: ADME, organism-based; settings: in vivo
[32] = species on record: Rattus norvegicus; test: Tissue biodistribution into estrogen-primed immature female rat uterus/muscle at 1 hr time interval; format: ADME, organism-based; settings: in vivo
[33] = species on record: Rattus norvegicus; test: Tissue biodistribution into estrogen-primed immature female rat kidney at 1 hr blocked time interval; format: ADME, organism-based; settings: in vivo; method in brief: as §1
[34] = species on record: Rattus norvegicus; test: Tissue biodistribution into estrogen-primed immature female rat muscle at 1 hr blocked time interval; format: ADME, organism-based; settings: in vivo; method in brief: as §1
[35] = species on record: Rattus norvegicus; test: Tissue biodistribution into estrogen-primed immature female rat fat at 1 hr time interval; format: ADME, organism-based, Adipose tissue; settings: in vivo; method in brief: as §1
[36] = species on record: Rattus norvegicus; test: Tissue biodistribution into estrogen-primed immature female rat lung at 1 hr low time interval; format: ADME, organism-based; settings: in vivo; method in brief: as §1
[37] = species on record: Rattus norvegicus; test: Tissue biodistribution into estrogen-primed immature female rat kidney at 1 hr low time interval; format: ADME, organism-based; settings: in vivo; method in brief: as §1
[38] = species on record: Rattus norvegicus; test: Tissue biodistribution into estrogen-primed immature female rat lung at 1 hr time interval; format: ADME, organism-based; settings: in vivo; method in brief: as §1
[39] = species on record: Rattus norvegicus; test: Tissue biodistribution into estrogen-primed immature female rat ovaries at 1 hr time interval; format: ADME, organism-based, Female gonad; settings: in vivo; method in brief: as §1
[40] = species on record: Rattus norvegicus; test: Tissue biodistribution into estrogen-primed immature female rat lung at 3 hr time interval; format: ADME, organism-based; settings: in vivo; method in brief: as §1
[41] = species on record: Rattus norvegicus; test: Tissue biodistribution into estrogen-primed immature female rat bone at 1 hr blocked time interval; format: ADME, organism-based, Bone element; settings: in vivo; method in brief: as §1
[42] = species on record: Rattus norvegicus; test: Tissue biodistribution into estrogen-primed immature female rat blood at 1 hr low time interval; format: ADME, organism-based; settings: in vivo; method in brief: as §1
[43] = species on record: Rattus norvegicus; test: Tissue biodistribution into estrogen-primed immature female rat brain at 3 hr time interval; format: ADME, organism-based; settings: in vivo; method in brief: as §1
[44] = species on record: Rattus norvegicus; test: Tissue biodistribution into estrogen-primed immature female rat fat at 3 hr time interval; format: ADME, organism-based, Adipose tissue; settings: in vivo; method in brief: as §1
[45] = species on record: Rattus norvegicus; test: Tissue biodistribution into estrogen-primed immature female rat liver at 1 hr blocked time interval; format: ADME, organism-based; settings: in vivo; method in brief: as §1
[46] = species on record: Rattus norvegicus; test: Tissue biodistribution into estrogen-primed immature female rat uterus/blood at 1 hr blocked time interval; format: ADME, organism-based; settings: in vivo; method in brief: as §1
[47] = species on record: Rattus norvegicus; test: Tissue biodistribution into estrogen-primed immature female rat kidney at 1 hr time interval; format: ADME, organism-based; settings: in vivo; method in brief: as §1
[48] = species on record: Rattus norvegicus; test: Tissue biodistribution into estrogen-primed immature female rat uterus/blood at 1 hr low time interval; format: ADME, organism-based; settings: in vivo; method in brief: as §1
[49] = species on record: Rattus norvegicus; test: Tissue biodistribution into estrogen-primed immature female rat uterus at 3 hr time interval; format: ADME, organism-based; settings: in vivo; method in brief: as §1
[50] = species on record: Rattus norvegicus; test: Tissue biodistribution into estrogen-primed immature female rat fat at 1 hr blocked time interval; format: ADME, organism-based, Adipose tissue; settings: in vivo; method in brief: as §1

- NSB [1]: 0.96 and 0.76
- logP [2]: 3.78
- logP ([2]; read-out: logP): 4.01
SMILES: C[C@]12CCC3C(CCC4=CC(=O)CC[C@@H]43)C1C[C@H]1OC(c3ccco3)O[C@]12C(=O)CO (some centres undefined)

- Injected dose/g [3]: 0.46%
- Injected dose/g [4]: 0.26%
- uterus/blood ratio [5]: 48
- Injected dose/g [6]: 0.19%
- Injected dose/g [7]: 0.59%
- Injected dose/g [8]: 0.4%
- Injected dose/g [9]: 0.49%
- Injected dose/g [10]: 2.15%
- Injected dose/g [11]: 1.3%
- Injected dose/g [12]: 2.4%
- Injected dose/g [13]: 0.99%
- Injected dose/g [14]: 6.8%
- Injected dose/g [15]: 1.16%
- Injected dose/g [16]: 0.73%
- NSB [1]: 0.83 and 1.06
- Injected dose/g [17]: 2.62%
- Injected dose/g [18]: 2.13%
- Injected dose/g [19]: 1.65%
- Injected dose/g [20]: 1.65%
- uterus/muscle ratio [21]: 2.34
- Injected dose/g [22]: 1.81%
- Injected dose/g [23]: 0.38%
- Injected dose/g [24]: 0.41%
- Injected dose/g [25]: 1.11%
- Injected dose/g [26]: 0.57%
- Injected dose/g [27]: 5.18%
- Injected dose/g [28]: 12.85%
- Injected dose/g [29]: 1.68%
- Uterus to blood concentration ratio [30]: 18.18%
- ratio [31]: 32.2
- Uterus to muscle uptake ratio [32]: 11.63%
- Injected dose/g [33]: 1.72%
- Injected dose/g [34]: 0.71%
- Injected dose/g [35]: 2.16%
- Injected dose/g [36]: 1.51%
- Injected dose/g [37]: 1.14%
- Injected dose/g [38]: 2.38%
- Injected dose/g [39]: 2.76%
- Injected dose/g [40]: 0.31%
- Injected dose/g [41]: 1.29%
- Injected dose/g [42]: 0.35%
- logP [2]: 4.11
- logP ([2]; read-out: logP): 3.87
- Injected dose/g [43]: 0.18%
- Injected dose/g [44]: 2.36%
- Injected dose/g [45]: 2.49%
- uterus/blood ratio [46]: 3.68
- Injected dose/g [47]: 1.66%
- Injected dose/g [48]: 14.95%
- Injected dose/g [49]: 7.83%
- Injected dose/g [50]: 2.4%
SMILES: C[C@]12CCC3C(CCC4=CC(=O)CC[C@@H]43)C1C[C@H]1OC(c3ccco3)O[C@]12C(=O)CF (some centres undefined)
